Data set [1] is described as follows: Modulation of STAT5 expression in imatinib-resistant human K562 cells assessed as STAT5 level at 5 uM measured after 6 hrs by Jess Simple Western immunoassay (reference value: 100%). The format is functional. The procedure, abridged:
(§1)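 K562-resistant (doxorubicin-resistant KD225) cells treated 6 h with compound at 5 µM, alone or with 1 µM imatinib, against a DMSO control. Total protein extracts analysed by capillary Jess Simple Western. STAT5 antibody 10 µg/ml with 0.2 mg/ml lysate; pSTAT5 (Y694/699) antibody 20 µg/ml with 2 mg/ml lysate. GAPDH (0.4 µg/ml) as loading reference; HRP anti-rabbit secondary.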

In data set [2] the test system is K562. The experiment in a line: Cytotoxicity against imatinib-resistant human K562 cells assessed as cell death at 5 uM incubated for 72 hrs by propidium iodide staining based flow cytometry. Particulars: k562, 72 h. The procedure, abridged: (§2)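 K562-resistant cells, a doxorubicin-resistant K562 subclone (KD225), grown in RPMI 1640 with 10% FCS. Seeded 2×10^5/well and exposed 72 h to compound alone or with 1 µM imatinib. PI/Triton X-100 staining 2 h at 4 °C; flow cytometry scoring sub-G1 nuclei as dead cells. DMSO vehicle (≤0.1%) controls. Mean ± SEM of ≥3 experiments.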
(A flow cytometer gives signals particle by particle.)

Data set [3] is described as follows: Cytotoxicity against human HS5 cells assessed as cell death at 5 uM incubated for 72 hrs in presence of imatinib by PI staining based flow cytometry. Particulars: hs5, 72 h. In a few lines: (§3)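 HS-5 stromal cells in DMEM with 10% FCS, 5% CO2, 37 °C. Seeded 0.5×10^5/well, given compound (5 µM) alone or with imatinib, and incubated 72 h. Cells stained with PI/Triton X-100 for 2 h at 4 °C. Dead cells counted by flow cytometry as sub-G1 nuclei. DMSO vehicle control included.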

Data set [4] relates to K562. The experiment in a line: Induction of cell sensitization to imatinib in imatinib-resistant human K562 cells assessed as cell death at 10 uM incubated for 72 hrs in presence of 1 uM imatinib by PI staining based flow cytometry (reference value: 19%). The data set is classed as functional.
Data set [5] in a line: Cytotoxicity against human HS5 cells assessed as cell death at 5 uM incubated for 72 hrs by PI staining based flow cytometry. The following applies: hs5, 72 h. The procedure, abridged: as §3
The subject of data set [6] is K562. The experiment in a line: Induction of cell sensitization to imatinib in imatinib-resistant human K562 cells assessed as cell death at 5 uM incubated for 72 hrs in presence of 1 uM imatinib by PI staining based flow cytometry (reference value: 19%). The format is functional.
For data set [7], the target named is T1, Peroxisome proliferator-activated receptor gamma (Homo sapiens, UniProt P37231).
T1 sequence (P37231 whole entry): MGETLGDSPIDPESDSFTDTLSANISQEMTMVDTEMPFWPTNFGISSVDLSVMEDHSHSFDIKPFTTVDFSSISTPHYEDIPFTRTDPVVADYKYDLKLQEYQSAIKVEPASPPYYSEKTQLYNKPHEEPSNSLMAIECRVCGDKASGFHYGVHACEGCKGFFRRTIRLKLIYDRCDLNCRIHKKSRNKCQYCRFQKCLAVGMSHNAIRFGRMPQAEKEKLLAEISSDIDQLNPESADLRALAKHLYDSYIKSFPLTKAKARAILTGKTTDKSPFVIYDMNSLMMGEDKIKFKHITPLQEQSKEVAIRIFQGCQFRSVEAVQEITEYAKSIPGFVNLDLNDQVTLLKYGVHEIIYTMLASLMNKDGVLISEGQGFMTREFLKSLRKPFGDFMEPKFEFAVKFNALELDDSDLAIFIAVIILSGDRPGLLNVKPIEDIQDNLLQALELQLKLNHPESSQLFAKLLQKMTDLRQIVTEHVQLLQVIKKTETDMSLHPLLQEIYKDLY
Nature of the data set: Agonist activity at Gal4-fused human PPARgamma transfected in African green monkey COS7 cells co-transfected with pGal5-TK-pGL3 and pRenilla-CMV assessed as receptor transactivation at 10 uM incubated for 39 hrs by dual luciferase reporter gene assay relative to piaglitazone. The data set is classed as cell-based. Particulars: COS-7, human, read-out: max activation. In a few lines: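 COS-7 cells (10^4/well, triplicates) grown 24 h, then transiently transfected with pGal5-TK-pGL3 (90 ng), pGal4-hPPARγDEF (9 ng) and pRenilla-CMV (3 ng). Compound added 7 h later, incubation 39 h. Cells lysed by freezing at -80 °C overnight plus lysis buffer. Firefly luciferase normalised to Renilla. Activity at 10 µM expressed relative to pioglitazone at 10 µM (100%). Mean ± SD of ≥3 experiments.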

Data set [8] in a line: Modulation of STAT5 expression in imatinib-resistant human K562 cells assessed as STAT5 level at 5 uM measured after 6 hrs in presence of imatinib by Jess Simple Western immunoassay (reference value: 100%). The data set is classed as functional.
Data set [9] deals with T2, Signal transducer and activator of transcription 5A (Homo sapiens) (UniProt P42229).
T2 sequence (whole entry): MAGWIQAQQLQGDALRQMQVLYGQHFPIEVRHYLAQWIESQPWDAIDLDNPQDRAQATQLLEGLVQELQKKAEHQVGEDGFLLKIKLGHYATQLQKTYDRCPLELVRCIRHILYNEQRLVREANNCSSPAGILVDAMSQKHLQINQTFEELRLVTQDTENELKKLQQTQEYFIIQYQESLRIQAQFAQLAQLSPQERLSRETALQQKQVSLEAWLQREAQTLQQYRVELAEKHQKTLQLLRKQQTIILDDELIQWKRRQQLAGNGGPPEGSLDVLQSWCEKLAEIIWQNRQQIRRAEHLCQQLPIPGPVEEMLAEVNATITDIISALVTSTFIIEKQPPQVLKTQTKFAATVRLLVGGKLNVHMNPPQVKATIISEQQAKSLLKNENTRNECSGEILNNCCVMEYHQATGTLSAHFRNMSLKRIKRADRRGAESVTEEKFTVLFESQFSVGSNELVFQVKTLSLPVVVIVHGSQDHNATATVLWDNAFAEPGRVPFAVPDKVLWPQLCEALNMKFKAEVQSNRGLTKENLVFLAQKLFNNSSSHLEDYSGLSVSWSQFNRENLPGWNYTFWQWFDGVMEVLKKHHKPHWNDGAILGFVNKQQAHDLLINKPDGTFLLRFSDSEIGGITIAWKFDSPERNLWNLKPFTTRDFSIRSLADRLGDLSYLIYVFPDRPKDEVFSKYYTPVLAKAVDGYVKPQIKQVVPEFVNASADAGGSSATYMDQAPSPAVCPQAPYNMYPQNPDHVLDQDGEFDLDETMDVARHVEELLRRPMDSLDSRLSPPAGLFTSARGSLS
Nature of the data set: Inhibition of STAT5 phosphorylation at Y694/699 residue in imatinib-resistant human K562 cells assessed as phosphorylated STAT5 level at 5 uM incubated for 6 hrs in presence of imatinib by Jess Simple Western immunoassay (reference value: 100%). The format is cell-based. On the set-up: scale not given: the % may be the effect or the level left.

Data set [10] concerns COS-7. Nature of the data set: Cytotoxicity against African green monkey COS7 cells assessed as cell viability at 10 uM incubated for 72 hrs by MTT assay. Particulars: chlorocebus aethiops, cos-7, 72 h. In general terms: Tetrazolium assays rely on reduction of a dye to a coloured formazan, in cell work by metabolically active cells.
Data set [11] has as its target T2, Signal transducer and activator of transcription 5A (Homo sapiens). Nature of the data set: Inhibition of STAT5 phosphorylation at Y694/699 residue in imatinib-resistant human K562 cells assessed as phosphorylated STAT5 level at 5 uM incubated for 6 hrs by Jess Simple Western immunoassay (reference value: 100%). The data set is classed as cell-based. On the set-up: scale not given: the % may be the effect or the level left. The procedure, abridged:
as §1

The test system of data set [12] is COS-7. Nature of the data set: Cytotoxicity against African green monkey COS7 cells assessed as cell viability at 10 uM incubated for 72 hrs by MTT assay. The data set is classed as cell-based. Particulars: chlorocebus aethiops, cos-7, 72 h. In a few lines: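 COS-7 cells in DMEM with 10% FCS and L-glutamine, no antibiotics or phenol red. Seeded 2×10^3/well in triplicate, grown 24 h, then compound added at 10 µM final and incubated 72 h. Modified MTT (tetrazolium) metabolic-activity readout by absorbance. DMSO control set to 100%; DMSO ≤0.1%. Mean + SD of ≥3 experiments, triplicate determinations.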

Data set [13] deals with K562. The experiment in a line: Induction of cell sensitization to imatinib in imatinib-resistant human K562 cells assessed as cell death at 1.75 uM incubated for 72 hrs in presence of 1 uM imatinib by PI staining based flow cytometry (reference value: 19%). The data set is classed as functional.
Data set [14] concerns K562. Nature of the data set: Induction of cell sensitization to imatinib in imatinib-resistant human K562 cells assessed as cell death at >10 uM incubated for 72 hrs in presence of 1 uM imatinib by PI staining based flow cytometry. The format is functional. Particulars: dose microM >10, time 72.0 hrs. The procedure, abridged:
as §2

Activity calls are given as the source filed them. The rule behind the calls is not given here.

As to `CCCc1nc2c(F)cccc2n1Cc1ccc(-c2ccccc2C#N)cc1`, the Activity in data set [1] is on record as 105%; in the data set with K562 [2] it was “<= 20%”; in data set [3], “Non-Toxic”; with K562 [4], greater than 85%; in data set [5], “Non-Toxic”; in the data set on K562 [6], 50%. The Activity in data set [8] is 96%; in data set [9] it was 1%; with COS-7 [10], “Non-Toxic”; in data set [11], 89%; with COS-7 [12] it was “Non-Toxic”. The Emax at 10 µM in [7] came to 76%.
As for `CCCc1nc2c(Br)cccc2n1Cc1ccc(-c2ccccc2C#N)cc1`, the Activity is recorded as 107% in data set [1]; “<= 20%” in the data set on K562 [2]; “Non-Toxic” in [3]; greater than 85% with K562 [4]; “Non-Toxic” in data set [5]; greater than 76% with K562 [6]. For the same molecule, the Activity in data set [8] is 103%; in data set [9], 4%; with COS-7 [10] it was “Non-Toxic”; in data set [11], 90%; in the data set with COS-7 [12], “Non-Toxic”. Moreover, in data set [7], the Emax at 10 µM worked out at 41.1%.
On to `CCCc1nc2ccccc2n1Cc1ccc(-c2ccccc2C(=O)OC)cc1`, for which the Activity in data set [1] is recorded as 112%; in the data set on K562 [2] it was “<= 20%”; in data set [3] it was “Non-Toxic”; in the data set with K562 [4], greater than 85%; in data set [5], “Non-Toxic”; in the data set with K562 [6] it was 57%. In addition, the Activity is 112% in [8]; 2% in [9]; “Non-Toxic” with COS-7 [10]; 104% in [11]; “Non-Toxic” in the data set on COS-7 [12]. Moreover, the Emax at 10 µM in data set [7] worked out at 21.6%.
Consider `CCCc1nc2c(C)cc(-c3nc4ccccc4n3C)cc2n1Cc1ccc(-c2ccccc2C(=O)O)cc1` [TELMISARTAN], for which the values for the Activity in the data set on K562 [4], with K562 [13] and in the data set with K562 [6] were 63%, 21% and 57%, respectively. In addition, in data set [7], the Emax at 10 µM stood at 59.8%.
For the molecule `CCCc1nc2c(F)cccc2n1Cc1ccc(-c2ccccc2C(=O)OC)cc1`, the Activity is recorded as 98% in data set [1]; “<= 20%” in the data set on K562 [2]; “Non-Toxic” in [3]; greater than 85% with K562 [4]; “Non-Toxic” in [5]; 26% in the data set on K562 [6]. The Activity in data set [8] was 103%; in [9], 42%; with COS-7 [10], “Non-Toxic”; in [11] it was 102%; in the data set with COS-7 [12], “Non-Toxic”. Besides, in data set [7], the Emax at 10 µM came to 14.7%.
Turning to `CCCc1nc2c(Br)cccc2n1Cc1ccc(-c2ccccc2C(=O)OC)cc1`, the Activity in data set [1] is 103%; in the data set with K562 [2], “<= 20%”; in data set [3] it was “Non-Toxic”; with K562 [4], 66%; in data set [5], “Non-Toxic”; with K562 [6], 26%. The Activity in [8] was 116%; in data set [9], 27%; in the data set with COS-7 [10] it was “Non-Toxic”; in data set [11], 89%; in the data set on COS-7 [12], “Non-Toxic”. Moreover, the Emax at 10 µM in data set [7] is 11.6%.
Turning to `CCCc1nc2c(C)cc(-c3nc4ccccc4n3C)cc2n1Cc1ccc(-c2ccccc2C(N)=O)cc1`, the Activity with K562 [4] stood at 89%; in the data set on K562 [13], 41%; with K562 [6], 76%.
Take `CCc1ccc(CCOc2ccc(CC3SC(=O)NC3=O)cc2)nc1` (stereo not drawn): the outcome in the data set on K562 [14] was inactive.

(Values after ChEMBL document CHEMBL4813967, “Tackling resistance in chronic myeloid leukemia: Novel cell death modulators with improved efficacy” (Eur J Med Chem, 2021).)
